Measured values as given in ChEMBL document CHEMBL1155723, “Cytotoxic pheophorbide-related compounds from Clerodendrum calamitosum and C. cyrtophyllum” (2001).
In brackets after ≈: the same amount, converted by molar mass. Activity calls are given as the source filed them. The calls are words filed in the database; no cut-off is given here.

Columns and labels:
1A9 = assay: Cytotoxicity against human 1A9 cells after 72 hrs by SRB assay; assay type: functional; conditions: 1A9, 72 h, read-out: ED50 (the source's name)
Procedure, shortened: (§1)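 Stock cultures kept in RPMI-1640 with 25 mM HEPES, 0.2% (w/v) NaHCO3, 10% (v/v) FBS and 100 µg/mL kanamycin at 37 °C, 5% CO2. Trypsinized cells seeded at 2500-10 000 per well and exposed 72 h at 37 °C to graded concentrations from DMSO stocks (final DMSO ≤2% v/v). Cells fixed with cold 50% TCA, stained with 0.4% SRB, A562 read. ED50 interpolated from dose-response, triplicate.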

SK-MEL = assay: Cytotoxicity against human SK-MEL cells after 72 hrs by SRB assay; assay type: functional; conditions: read-out: ED50 (the source's name); procedure, shortened: as §1
KB [1] = assay: Cytotoxicity against human KB cells after 72 hrs by SRB assay; assay type: functional; conditions: read-out: ED50 (the source's name); procedure, shortened: as §1
HTC [2] = assay: Cytostatic activity against rat HTC cells at 33 ug/ml; assay type: functional, cell-based
HTC [3] = assay: Cytostatic activity against rat HTC cells at 66 ug/ml; assay type: functional, cell-based
HTC [4] = assay: Cytostatic activity against rat HTC cells at 66 ug/ml under direct photoirradiation; assay type: functional, cell-based
HCT-8 = assay: Cytotoxicity against human HCT8 cells after 72 hrs by SRB assay; assay type: functional; conditions: HCT-8, 72 h, read-out: ED50 (the source's name); procedure, shortened: as §1
HTC [5] = assay: Cytostatic activity against rat HTC cells at 33 ug/ml under direct photoirradiation; assay type: functional, cell-based
[6] = Cytotoxicity against human CAKI cells after 72 hrs by SRB assay; assay type: functional; conditions: read-out: ED50 (the source's name); procedure, shortened: as §1
A549 = assay: Cytotoxicity against human A549 cells after 72 hrs by SRB assay; assay type: functional; conditions: A549, 72 h, read-out: ED50 (the source's name); procedure, shortened: as §1
MCF7 = assay: Cytotoxicity against human MCF7 cells after 72 hrs by SRB assay; assay type: functional; conditions: MCF7, 72 h, read-out: ED50 (the source's name); procedure, shortened: as §1
KB [7] = assay: Selectivity for human KB-CPT cells to human KB cells; assay type: functional
KB [8] = assay: Selectivity for human KB-7d cells to human KB cells; assay type: functional
KB [9] = assay: Selectivity for human KB-VCR cells to human KB cells; assay type: functional

Row | Compound | EC50 (1A9) [µg/mL] | EC50 (SK-MEL) [µg/mL] | EC50 (KB [1]) [µg/mL] | Activity (HTC [2]) | Activity (HTC [3]) | Activity (HTC [4]) | EC50 (HCT-8) [µg/mL] | Activity (HTC [5]) | EC50 [6] [µg/mL] | EC50 (A549) [µg/mL] | EC50 (MCF7) [µg/mL] | fold change (FC) (KB [7]) | fold change (FC) (KB [8]) | fold change (FC) (KB [9])
1 | C=Cc1c(C)c2cc3nc(c(C(=O)C(=O)OC)c4[nH]c(cc5nc(cc1[nH]2)C(C)=C5CC)c(C)c4C(=O)OC)[C@@H](CCC(=O)OC)[C@@H]3C | 0.2 (≈ 0.306 µM) | 1.1 (≈ 1.69 µM) | 0.2 (≈ 0.306 µM) | inactive | inactive | Active | 0.79 (≈ 1.21 µM) | Active | 0.55 (≈ 0.843 µM) | 0.49 (≈ 0.751 µM) | 0.73 (≈ 1.12 µM) |  |  | 
2 | C=Cc1c(C)c2cc3nc(c4c5[nH]c(cc6nc(cc1[nH]2)C(C)=C6CC)c(C)c5C(=O)[C@]4(O)C(=O)OC)[C@@H](CCC(=O)O)[C@@H]3C | 1.2 (≈ 1.97 µM) | 4 (≈ 6.57 µM) | 1.3 (≈ 2.14 µM) | inactive | inactive | Active | > 4 | Active | 3 (≈ 4.93 µM) | > 4 | > 4 |  |  | 
3 | C=Cc1c(C)c2cc3nc(c4c5[nH]c(cc6nc(cc1[nH]2)C(C)=C6CC)c(C)c5C(=O)[C@]4(O)C(=O)OC)[C@@H](CCC(=O)OC)[C@@H]3C | 0.27 (≈ 0.434 µM) | 0.84 (≈ 1.35 µM) | 0.3 (≈ 0.482 µM) | inactive | inactive | Active | 0.4 (≈ 0.642 µM) | Active | 1.9 (≈ 3.05 µM) | 0.47 (≈ 0.755 µM) | 0.45 (≈ 0.723 µM) | 1.1 | 0.8 | >57
4 | C=Cc1c(C)c2cc3nc(c4c5[nH]c(cc6nc(cc1[nH]2)C(C)=C6CC)c(C)c5C(=O)[C@]4(O)C(=O)OC)[C@@H](CCC(=O)OC/C=C(\C)CCCC(C)CCCC(C)CCCC(C)C)[C@@H]3C (stereo not given in full) | 22 (≈ 24.8 µM) | 14 (≈ 15.8 µM) | 12 (≈ 13.5 µM) |  |  |  | 14 (≈ 15.8 µM) |  | 19 (≈ 21.4 µM) | 15 (≈ 16.9 µM) | 8.8 (≈ 9.92 µM) |  |  | 
5 | C=Cc1c(C)c2cc3nc(c4c5[nH]c(cc6nc(cc1[nH]2)C(C=O)=C6CC)c(C)c5C(=O)[C@@H]4C(=O)OC)[C@@H](CCC(=O)OC/C=C(\C)CCCC(C)CCCC(C)CCCC(C)C)[C@@H]3C (stereo not given in full) |  |  |  |  |  |  |  | Active |  |  |  |  |  | 
6 | C=Cc1c(C)c2cc3nc(c4c5[nH]c(cc6nc(cc1[nH]2)C(C)=C6CC)c(C)c5C(=O)[C@]4(O)C(=O)OC)[C@@H](CCC(=O)OC/C=C(\C)CCCC(C)CCCC(C)CC(O)CC(C)C)[C@@H]3C (mixture of isomers) |  |  |  |  |  |  |  | Active |  |  |  |  |  | 
7 | COc1cc([C@@H]2c3cc4c(cc3[C@@H](O[C@@H]3O[C@@H]5CO[C@@H](C)O[C@H]5[C@H](O)[C@H]3O)[C@H]3COC(=O)[C@H]23)OCO4)cc(OC)c1O [ETOPOSIDE] |  |  |  |  |  |  |  |  |  |  |  | 1 | 119 | 153
8 | C=Cc1c(C)c2cc3nc(c4c5[nH]c(cc6nc(cc1[nH]2)C(C)=C6CC)c(C)c5C(=O)[C@@H]4C(=O)OC)[C@@H](CCC(=O)OC)[C@@H]3C [METHYL PHEOPHORBIDE A] | 0.26 (≈ 0.429 µM) | 1.2 (≈ 1.98 µM) | 0.23 (≈ 0.379 µM) | inactive | inactive | Active | 1 (≈ 1.65 µM) | Active | 0.62 (≈ 1.02 µM) | 0.83 (≈ 1.37 µM) | 0.95 (≈ 1.57 µM) |  |  | 
9 | CC(=O)O[C@H]1C(=O)[C@@]2(C)[C@H]([C@H](OC(=O)c3ccccc3)[C@]3(O)C[C@H](OC(=O)[C@H](O)[C@@H](NC(=O)c4ccccc4)c4ccccc4)C(C)=C1C3(C)C)[C@]1(OC(C)=O)CO[C@@H]1C[C@@H]2O [PACLITAXEL] |  |  |  |  |  |  |  |  |  |  |  | 1 | 1 | 15
10 | C=Cc1c(C)c2cc3nc(c4c5[nH]c(cc6nc(cc1[nH]2)C(C)=C6CC)c(C)c5C(=O)[C@@H]4C(=O)OC)[C@@H](CCC(=O)O)[C@@H]3C [PHEOPHORBIDE A] | 0.48 (≈ 0.81 µM) | 0.91 (≈ 1.54 µM) | 0.46 (≈ 0.776 µM) | inactive | inactive | Active | 1.5 (≈ 2.53 µM) | Active | 0.88 (≈ 1.48 µM) | 1.5 (≈ 2.53 µM) | 1.6 (≈ 2.7 µM) | 1.1 | 1 | 0.6
11 | C=Cc1c(C)c2cc3nc(c(C(=O)C(=O)OC)c4[nH]c(cc5nc(cc1[nH]2)C(C)=C5CC)c(C)c4C(=O)OC)[C@@H](CCC(=O)O)[C@@H]3C [PURPURIN 7 DIMETHYL ESTER] | 0.64 (≈ 1 µM) | 1.1 (≈ 1.72 µM) | 0.7 (≈ 1.1 µM) | inactive | inactive | Active | 1.6 (≈ 2.51 µM) | Active | 1.3 (≈ 2.04 µM) | 1.8 (≈ 2.82 µM) | 1.6 (≈ 2.51 µM) | 1 | 0.7 | 0.5
